Measurements taken from ChEMBL document CHEMBL4196123, “Discovery of an Orally Bioavailable Dual PI3K/mTOR Inhibitor Based on Sulfonyl-Substituted Morpholinopyrimidines” (ACS Med Chem Lett, 2018).
pIC50: −log10 of the molar value. The source made the active and inactive calls. No cut-off for these calls is given here.

Experiments:
MCF7 = test: Antiproliferative activity against human MCF7 cells harboring PIK3CA E545K mutant after 72 hrs by MTT assay; assay type: functional, cell-based; conditions: MCF7, 72 h
[1] = Inhibition of PI3K in human PC3 cells assessed as reduction in AKT phosphorylation at Ser473 measured after 2 hrs by fluorescence assay; assay type: cell-based; conditions: PC-3, 2 h
T47D = test: Antiproliferative activity against human T47D cells harboring PI3KCA H1047R mutant after 72 hrs by MTT assay; assay type: functional, cell-based
[2] = target: PI3-kinase p110-alpha/p85-alpha (Homo sapiens, UniProt P42336); test: Inhibition of recombinant human full length N-terminal His-tagged p110alpha/p85alpha expressed in baculovirus expression system using PIP2 as substrate measured after 1 hr by Alexa633 Tracer-based fluorescence polarization assay
Method in brief: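 PI3Kα enzyme inhibition; IC50 is the mean of duplicate measurements.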

[3] = Intrinsic clearance in mouse liver microsomes at […] pretreated up to 45 mins followed by NADPH addition and measured by LC-MS/MS analysis; assay type: ADME, microsome; conditions: read-out: CLH
[4] = Intrinsic clearance in human liver microsomes at […] pretreated up to 45 mins followed by NADPH addition and measured by LC-MS/MS analysis; assay type: ADME, microsome; conditions: read-out: CLH
[5] = target: Serine/threonine-protein kinase mTOR (Homo sapiens, UniProt P42345); test: Inhibition of recombinant human GST-tagged mTOR catalytic domain (1360 to 2549 residues) expressed in baculovirus expression system using GFP-4EBP1 as substrate measured after 1 hr by Lathascreen method
[6] = target: Serine/threonine-protein kinase ATR (Homo sapiens) (UniProt Q13535); test: Inhibition of ATR in human HT-29 cells assessed as reduction in camptothecin-induced Chk1 phosphorylation at Ser345 residue up to 10 uM pretreated for 1 hr followed by camptothecin addition; assay type: cell-based
Method in brief: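 HT-29 cells were pretreated with compound for 1 h, then exposed to camptothecin to induce DNA damage. ATR activity was read as phosphorylation of its substrate Chk1, with total Chk1 and β-actin as internal controls. […] served as reference inhibitor.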

[7] = target: PI3-kinase p110-delta/p85-alpha (Homo sapiens, UniProt O00329); test: Inhibition of recombinant human full-length N-terminal His6-tagged p110delta/recombinant human full length p85alpha expressed in baculovirus infected Sf21 insect cells using PIP2 as substrate measured after 1 hr by Alexa633 Tracer-based fluorescence polarization assay
PI3K p110 beta/p85 alpha = PI3K p110 beta/p85 alpha (Homo sapiens, UniProt P42338); test: Inhibition of recombinant human full-length N-terminal His6-tagged p110beta/recombinant human full length p85alpha expressed in baculovirus infected Sf21 insect cells using PIP2 as substrate measured after 1 hr by Alexa633 Tracer-based fluorescence polarization assay
HT-29 [8] = test: Cell cycle arrest in human HT-29 cells assessed as accumulation at G2/M phase at 0.111 to 3 uM after 24 hrs by propidium iodide staining based flow cytometry; assay type: functional
Mus musculus = test: Toxicity in Balb/c nu/nu mouse xenografted with human HT-29 cells harboring PIK3CA P449T mutant assessed as body weight loss at 60 mg/kg, po administered daily via gavage for 10 days relative to control; conditions: in vivo, 240 h
HUVEC = test: Cytotoxicity against HUVEC after 72 hrs by MTT assay; assay type: cell-based; conditions: Homo sapiens
HT-29 [9] = test: Antitumor activity against human HT-29 cells harboring PIK3CA P449T mutant xenografted in Balb/c nu/nu mouse assessed as tumor growth inhibition at 30 mg/kg, po administered daily via gavage for 27 days relative to control; assay type: functional; conditions: HT-29, po, 648 h, read-out: TGI
Method in brief: (§1)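 Balb/c nu/nu mice carrying HT-29 xenografts were dosed by daily oral gavage for 27 days, starting when mean tumor size was about 240 mm³; vehicle group as control. Tumor volume estimated over time, and TGI calculated after 27 days. Mean ± SEM, n = 6. Dunnett's multiple comparison test.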

HT-29 [10] = test: Antitumor activity against human HT-29 cells harboring PIK3CA P449T mutant xenografted in Balb/c nu/nu mouse assessed as tumor growth inhibition at 15 mg/kg, po administered daily via gavage for 27 days relative to control; assay type: functional; conditions: HT-29, po, 648 h, read-out: TGI; method in brief: as §1

Sequence of Serine/threonine-protein kinase ATR (Homo sapiens) (Q13535 whole entry, looked up): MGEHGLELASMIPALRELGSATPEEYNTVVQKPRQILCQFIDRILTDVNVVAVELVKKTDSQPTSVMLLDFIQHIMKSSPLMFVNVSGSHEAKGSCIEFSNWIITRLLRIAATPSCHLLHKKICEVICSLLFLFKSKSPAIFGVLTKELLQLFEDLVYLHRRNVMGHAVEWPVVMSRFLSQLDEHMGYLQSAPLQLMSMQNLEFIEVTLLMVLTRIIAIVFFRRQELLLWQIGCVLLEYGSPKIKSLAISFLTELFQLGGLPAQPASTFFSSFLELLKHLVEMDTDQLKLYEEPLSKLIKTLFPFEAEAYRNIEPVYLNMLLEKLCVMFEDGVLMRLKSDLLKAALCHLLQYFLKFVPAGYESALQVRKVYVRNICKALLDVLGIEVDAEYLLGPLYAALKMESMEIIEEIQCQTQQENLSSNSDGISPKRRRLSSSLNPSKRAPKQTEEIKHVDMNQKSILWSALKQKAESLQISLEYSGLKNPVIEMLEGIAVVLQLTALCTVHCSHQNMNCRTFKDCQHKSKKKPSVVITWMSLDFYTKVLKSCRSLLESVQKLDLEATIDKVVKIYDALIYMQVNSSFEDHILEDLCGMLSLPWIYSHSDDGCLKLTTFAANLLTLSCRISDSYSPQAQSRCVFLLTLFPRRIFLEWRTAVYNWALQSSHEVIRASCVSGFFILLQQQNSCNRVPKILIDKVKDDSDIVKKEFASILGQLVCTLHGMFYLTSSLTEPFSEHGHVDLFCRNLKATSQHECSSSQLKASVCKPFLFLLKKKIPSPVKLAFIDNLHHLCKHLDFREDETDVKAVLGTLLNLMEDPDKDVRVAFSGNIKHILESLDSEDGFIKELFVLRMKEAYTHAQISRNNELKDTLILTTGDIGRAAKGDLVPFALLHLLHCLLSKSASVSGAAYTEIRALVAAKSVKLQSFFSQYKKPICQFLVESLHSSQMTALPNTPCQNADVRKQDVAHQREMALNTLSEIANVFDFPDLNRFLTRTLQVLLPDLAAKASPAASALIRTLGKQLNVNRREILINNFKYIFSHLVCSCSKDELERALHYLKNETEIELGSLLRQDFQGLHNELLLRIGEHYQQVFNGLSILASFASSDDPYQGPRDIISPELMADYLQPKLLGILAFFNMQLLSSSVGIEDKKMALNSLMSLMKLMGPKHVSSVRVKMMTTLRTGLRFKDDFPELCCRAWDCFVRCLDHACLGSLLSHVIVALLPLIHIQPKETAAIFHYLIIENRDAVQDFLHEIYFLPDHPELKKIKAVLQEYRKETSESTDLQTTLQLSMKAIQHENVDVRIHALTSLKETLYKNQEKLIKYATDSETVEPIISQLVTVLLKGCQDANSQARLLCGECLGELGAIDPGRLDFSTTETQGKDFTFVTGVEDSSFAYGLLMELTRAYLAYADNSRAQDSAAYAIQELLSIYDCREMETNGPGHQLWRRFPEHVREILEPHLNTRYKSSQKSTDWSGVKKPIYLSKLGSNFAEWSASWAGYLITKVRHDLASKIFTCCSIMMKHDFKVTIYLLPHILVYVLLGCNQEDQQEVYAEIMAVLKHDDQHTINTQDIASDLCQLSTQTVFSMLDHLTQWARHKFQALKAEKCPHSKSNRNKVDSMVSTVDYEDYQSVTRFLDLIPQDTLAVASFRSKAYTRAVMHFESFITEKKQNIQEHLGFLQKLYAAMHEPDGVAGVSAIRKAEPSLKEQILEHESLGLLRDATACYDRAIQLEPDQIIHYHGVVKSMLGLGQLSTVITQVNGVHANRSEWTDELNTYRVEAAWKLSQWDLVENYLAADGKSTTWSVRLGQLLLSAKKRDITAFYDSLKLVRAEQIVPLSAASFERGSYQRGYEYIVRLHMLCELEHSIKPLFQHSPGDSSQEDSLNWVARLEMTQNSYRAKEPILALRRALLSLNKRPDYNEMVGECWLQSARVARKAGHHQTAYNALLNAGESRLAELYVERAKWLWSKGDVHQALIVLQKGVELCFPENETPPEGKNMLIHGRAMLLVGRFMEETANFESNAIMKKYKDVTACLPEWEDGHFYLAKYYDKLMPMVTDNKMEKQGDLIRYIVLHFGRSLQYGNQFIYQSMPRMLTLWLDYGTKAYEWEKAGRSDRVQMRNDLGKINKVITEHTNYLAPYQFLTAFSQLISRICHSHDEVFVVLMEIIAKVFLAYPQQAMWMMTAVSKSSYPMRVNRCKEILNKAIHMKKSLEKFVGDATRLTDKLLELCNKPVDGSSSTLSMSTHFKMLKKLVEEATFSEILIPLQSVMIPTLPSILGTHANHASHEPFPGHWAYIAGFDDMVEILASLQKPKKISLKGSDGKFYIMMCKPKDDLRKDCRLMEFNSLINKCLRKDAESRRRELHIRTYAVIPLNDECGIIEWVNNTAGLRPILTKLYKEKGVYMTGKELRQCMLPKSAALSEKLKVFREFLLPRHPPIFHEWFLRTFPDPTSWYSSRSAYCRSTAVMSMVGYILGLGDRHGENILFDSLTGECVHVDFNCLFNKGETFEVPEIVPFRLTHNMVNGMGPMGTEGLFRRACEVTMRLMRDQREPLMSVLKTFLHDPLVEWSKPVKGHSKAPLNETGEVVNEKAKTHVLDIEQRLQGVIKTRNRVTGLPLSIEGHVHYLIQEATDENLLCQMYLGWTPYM
Sequence of PI3-kinase p110-alpha/p85-alpha (P27986 whole entry): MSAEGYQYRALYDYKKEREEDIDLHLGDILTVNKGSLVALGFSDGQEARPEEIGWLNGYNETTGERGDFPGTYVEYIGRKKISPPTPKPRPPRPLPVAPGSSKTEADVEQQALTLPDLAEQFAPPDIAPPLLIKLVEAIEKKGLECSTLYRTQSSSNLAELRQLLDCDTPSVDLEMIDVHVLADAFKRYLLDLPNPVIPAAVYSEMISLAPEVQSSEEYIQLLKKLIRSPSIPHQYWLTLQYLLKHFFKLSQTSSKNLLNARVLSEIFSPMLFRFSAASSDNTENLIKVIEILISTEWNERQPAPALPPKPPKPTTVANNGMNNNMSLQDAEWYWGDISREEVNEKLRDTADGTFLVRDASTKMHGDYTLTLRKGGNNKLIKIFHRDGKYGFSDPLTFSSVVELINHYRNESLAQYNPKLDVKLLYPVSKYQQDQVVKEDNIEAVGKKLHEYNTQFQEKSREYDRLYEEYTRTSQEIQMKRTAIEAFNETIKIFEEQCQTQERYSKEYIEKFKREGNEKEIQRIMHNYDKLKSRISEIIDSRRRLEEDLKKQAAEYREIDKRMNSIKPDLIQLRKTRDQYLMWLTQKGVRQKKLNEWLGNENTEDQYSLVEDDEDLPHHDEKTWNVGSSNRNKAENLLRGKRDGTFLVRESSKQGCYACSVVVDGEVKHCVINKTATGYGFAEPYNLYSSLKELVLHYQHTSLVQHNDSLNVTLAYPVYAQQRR
Sequence of PI3-kinase p110-alpha/p85-alpha (P42336 whole entry): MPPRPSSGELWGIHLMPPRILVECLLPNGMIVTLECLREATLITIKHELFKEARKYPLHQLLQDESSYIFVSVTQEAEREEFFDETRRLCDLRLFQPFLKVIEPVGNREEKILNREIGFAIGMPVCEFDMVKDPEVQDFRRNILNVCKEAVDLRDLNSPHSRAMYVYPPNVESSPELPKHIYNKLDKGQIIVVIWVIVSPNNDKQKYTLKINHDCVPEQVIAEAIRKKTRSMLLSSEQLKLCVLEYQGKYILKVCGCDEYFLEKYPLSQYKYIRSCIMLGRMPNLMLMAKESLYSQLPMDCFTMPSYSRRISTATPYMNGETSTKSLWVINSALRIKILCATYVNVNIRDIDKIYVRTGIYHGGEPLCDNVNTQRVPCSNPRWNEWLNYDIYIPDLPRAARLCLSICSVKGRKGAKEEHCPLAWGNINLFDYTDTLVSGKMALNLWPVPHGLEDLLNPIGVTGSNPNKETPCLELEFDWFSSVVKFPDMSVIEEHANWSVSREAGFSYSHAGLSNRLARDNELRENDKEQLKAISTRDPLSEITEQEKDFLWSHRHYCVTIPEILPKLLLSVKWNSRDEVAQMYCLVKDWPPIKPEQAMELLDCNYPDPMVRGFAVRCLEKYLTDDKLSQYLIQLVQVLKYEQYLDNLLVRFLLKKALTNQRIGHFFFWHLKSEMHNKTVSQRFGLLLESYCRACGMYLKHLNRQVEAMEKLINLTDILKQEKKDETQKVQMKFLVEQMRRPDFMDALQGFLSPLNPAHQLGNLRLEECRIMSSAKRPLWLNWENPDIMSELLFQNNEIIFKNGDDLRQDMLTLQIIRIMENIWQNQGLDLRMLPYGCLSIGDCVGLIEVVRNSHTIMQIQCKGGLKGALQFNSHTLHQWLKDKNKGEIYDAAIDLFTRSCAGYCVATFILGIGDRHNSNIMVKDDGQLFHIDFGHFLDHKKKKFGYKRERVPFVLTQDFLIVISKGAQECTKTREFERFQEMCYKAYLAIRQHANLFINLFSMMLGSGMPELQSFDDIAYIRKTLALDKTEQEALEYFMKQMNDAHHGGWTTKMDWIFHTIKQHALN

SMILES | pIC50 (MCF7) | pIC50 [1] | pIC50 (T47D) | pIC50 [2] | further results
C[C@H]1COCCN1c1nc(-c2cnc(N)cc2C(F)(F)F)cc(C(C)(C)S(C)(=O)=O)n1 | 6.67 | 6.51 | 6.76 | – | –
Nc1cc(C(F)(F)F)c(-c2cc(C3(S(=O)(=O)c4cccc(F)c4)CC3)nc(N3CCOCC3)n2)cn1 | 6.54 | 6.22 | 6.62 | 7.85 | –
C[C@H]1COCCN1c1nc(-c2cnc(N)cc2F)cc(C(C)(C)S(C)(=O)=O)n1 | 7.82 | 6.92 | 7.48 | 7.70 | CLint scaled [3]: 40 to 140 mL/min/kg; CLint scaled [4]: 5 to 16 mL/min/kg
C[C@H]1COCCN1c1nc(-c2cnc(N)cc2C(F)(F)F)cc(C2(S(C)(=O)=O)CC2)n1 | 6.95 | 6.26 | 6.89 | 7.80 to 8.05 | pIC50 [5]: 5.67; inhibition [6]: inactive; pIC50 [7]: 6.71; pIC50 (PI3K p110 beta/p85 alpha): 6.58
Nc1cc(C(F)(F)F)c(-c2cc(N3CCOCC3)nc(N3CCOCC3)n2)cn1 [BUPARLISIB] | 6.69 | 6.44 | 6.54 | – | Activity (HT-29 [8]): Active; Activity (Mus musculus): > 25%; inhibition [6]: inactive; pIC50 (HUVEC): 6.05; CLint scaled [3]: 151 mL/min/kg; inhibition in vivo at 30 mg/kg (HT-29 [9]): 55.7%; CLint scaled [4]: 10.9 mL/min/kg; inhibition in vivo at 15 mg/kg (HT-29 [10]): 39.4%
CS(=O)(=O)C(F)c1cc(-c2cnc(N)cc2C(F)(F)F)nc(N2CCOCC2)n1 (configuration not stated) | 5.94 | 5.61 | 5.94 | 7.25 | –
CCS(=O)(=O)C1(c2cc(-c3cnc(N)cc3C(F)(F)F)nc(N3CCOCC3)n2)CC1 | 6.53 | 6.52 | 6.65 | – | –
CS(=O)(=O)C1(c2cc(-c3cnc(N)cc3C(F)(F)F)nc(N3CCOCC3)n2)CCC1 | 6.87 | 6.61 | 6.86 | 7.82 | –
C[C@H]1COCCN1c1nc(-c2cnc(N)cc2C(F)(F)F)cc(C2(S(C)(=O)=O)CCC2)n1 | 7.11 | 6.74 | 7.03 | 8.22 | –
CCS(=O)(=O)C(C)(C)c1cc(-c2cnc(N)cc2C(F)(F)F)nc(N2CCOCC2)n1 | 6.29 | 6.02 | 6.26 | 7.40 | –
CC(C)C(c1cc(-c2cnc(N)cc2C(F)(F)F)nc(N2CCOCC2)n1)S(C)(=O)=O (configuration not stated) | – | – | – | 6.66 | –
CS(=O)(=O)C(F)(F)c1cc(-c2cnc(N)cc2C(F)(F)F)nc(N2CCOCC2)n1 | 6.39 | 6.07 | 6.29 | 7.60 | –
CS(=O)(=O)C1(c2cc(-c3cnc(N)cc3F)nc(N3CCOCC3)n2)CC1 | 7.57 | 6.43 | 7.21 | 7.39 | CLint scaled [3]: 40 to 140 mL/min/kg; CLint scaled [4]: 5 to 16 mL/min/kg
CC(C)(c1cc(-c2cnc(N)cc2C(F)(F)F)nc(N2CCOCC2)n1)S(=O)(=O)c1ccccc1 | 6.05 | 5.81 | 6.32 | 8.05 | –
CC(C)(c1cc(-c2cnc(N)cc2C(F)(F)F)nc(N2CCOCC2)n1)S(C)(=O)=O | 6.65 | 6.51 | 7.24 | – | –
CS(=O)(=O)C1(c2cc(-c3cnc(N)cc3C(F)(F)F)nc(N3CCOCC3)n2)CC1 | – | – | – | – | pIC50 [5]: 5.77; inhibition [6]: inactive; CLint scaled [3]: 185 mL/min/kg; CLint scaled [4]: 9.86 mL/min/kg

Further lines, with some results ahead:

pIC50 (MCF7) | pIC50 [1] | pIC50 (T47D) | pIC50 [2] | SMILES | further results
6.47 | 6.42 | 6.66 | – | CS(=O)(=O)C1(c2cc(-c3cnc(N)cc3C(F)(F)F)nc(N3CCOCC3)n2)CCCC1 | –
– | – | – | 6.65 | C[C@@H]1COCCN1c1nc(-c2cnc(N)cc2C(F)(F)F)cc(C2(S(C)(=O)=O)CC2)n1 | –
6.74 | 6.44 | 6.89 | 8.15 | Nc1cc(C(F)(F)F)c(-c2cc(C3(S(=O)(=O)c4ccccc4F)CC3)nc(N3CCOCC3)n2)cn1 | –
6.24 | 5.89 | 6.21 | 7.24 | Nc1cc(C(F)(F)F)c(-c2cc(C3(S(=O)(=O)c4ccc(F)cc4)CC3)nc(N3CCOCC3)n2)cn1 | –
6.36 | 6.37 | 6.80 | 7.24 | CC(C)S(=O)(=O)C1(c2cc(-c3cnc(N)cc3C(F)(F)F)nc(N3CCOCC3)n2)CC1 | –
6.98 | 6.67 | 6.91 | 7.18 | CC(C)(c1cc(-c2cnc(N)cc2F)nc(N2CCOCC2)n1)S(C)(=O)=O | CLint scaled [3]: 40 to 140 mL/min/kg; CLint scaled [4]: 5 to 16 mL/min/kg
6.22 | 5.93 | 5.97 | 7.19 | CC(C)S(=O)(=O)C(C)(C)c1cc(-c2cnc(N)cc2C(F)(F)F)nc(N2CCOCC2)n1 | –
– | – | – | 6.49 | CS(=O)(=O)C1(c2cc(-c3cnc(N)cc3C(F)(F)F)nc(N3CCOCC3)n2)CCCCC1 | –
6.29 | 6.18 | 6.49 | – | Nc1cc(C(F)(F)F)c(-c2cc(C3(S(=O)(=O)c4ccccc4)CC3)nc(N3CCOCC3)n2)cn1 | –
6.80 | 6.17 | 6.86 | 7.66 | C[C@H]1COCCN1c1nc(-c2cnc(N)cc2C(F)(F)F)cc(C2(S(C)(=O)=O)CCCC2)n1 | –
5.82 | 5.52 | 5.78 | – | CS(=O)(=O)Cc1cc(-c2cnc(N)cc2C(F)(F)F)nc(N2CCOCC2)n1 | pIC50 [5]: 4.85; inhibition [6]: inactive
